Results: ChEMBL document CHEMBL1250448, “Inhibitor hijacking of Akt activation” (Nat Chem Biol, 2009)

Tests used:
[1] = molecular target: T1, Tyrosine-protein kinase ZAP-70 (Homo sapiens) (UniProt P43403); assay: Inhibition of ZAP70 at 1 uM in presence of 10 uM ATP by Select Screen kinase assay relative to untreated control
T1 sequence (whole entry): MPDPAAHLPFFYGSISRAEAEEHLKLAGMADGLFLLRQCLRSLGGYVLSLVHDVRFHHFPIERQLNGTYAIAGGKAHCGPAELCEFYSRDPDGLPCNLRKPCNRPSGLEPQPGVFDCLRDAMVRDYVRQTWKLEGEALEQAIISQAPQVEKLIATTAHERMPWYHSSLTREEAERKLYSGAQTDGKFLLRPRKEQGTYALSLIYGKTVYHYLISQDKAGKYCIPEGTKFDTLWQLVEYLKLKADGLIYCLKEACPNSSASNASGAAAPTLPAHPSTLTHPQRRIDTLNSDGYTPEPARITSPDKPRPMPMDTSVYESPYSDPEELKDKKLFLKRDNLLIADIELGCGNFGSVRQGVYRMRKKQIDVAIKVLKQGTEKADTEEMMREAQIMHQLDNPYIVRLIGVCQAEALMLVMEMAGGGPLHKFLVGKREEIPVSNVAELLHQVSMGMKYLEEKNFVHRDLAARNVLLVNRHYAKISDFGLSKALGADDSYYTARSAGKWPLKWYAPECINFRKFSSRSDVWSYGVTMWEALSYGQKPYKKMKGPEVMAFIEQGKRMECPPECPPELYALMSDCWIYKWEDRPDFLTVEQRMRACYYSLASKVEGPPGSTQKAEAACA
Method in brief: (§1)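 Commercial SelectScreen profiling panel of 220 purified kinases. Each kinase was tested at a single inhibitor concentration of 1 μM, and activity was expressed as percent inhibition.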

[2] = molecular target: Receptor tyrosine-protein kinase erbB-4 (Homo sapiens) (UniProt Q15303); assay: Inhibition of ERBB4 at 1 uM in presence of 10 uM ATP by Select Screen kinase assay relative to untreated control
Method in brief: (§2)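 Single-point screen at 1 μM against a panel of 220 purified kinases, run by Invitrogen staff as a SelectScreen profiling service. Read-out is percent inhibition of kinase activity.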

[3] = molecular target: Phosphorylase b kinase gamma catalytic chain, skeletal muscle/heart isoform (Homo sapiens) (UniProt Q16816); assay: Inhibition of PHKG1 at 1 uM in presence of 100 uM ATP by Select Screen kinase assay relative to untreated control; method in brief: as §1
[4] = molecular target: T2, Interleukin-1 receptor-associated kinase 4 (Homo sapiens) (UniProt Q9NWZ3); assay: Inhibition of IRAK4 at 1 uM in presence of 10 uM ATP by Select Screen kinase assay relative to untreated control
T2 sequence (whole entry): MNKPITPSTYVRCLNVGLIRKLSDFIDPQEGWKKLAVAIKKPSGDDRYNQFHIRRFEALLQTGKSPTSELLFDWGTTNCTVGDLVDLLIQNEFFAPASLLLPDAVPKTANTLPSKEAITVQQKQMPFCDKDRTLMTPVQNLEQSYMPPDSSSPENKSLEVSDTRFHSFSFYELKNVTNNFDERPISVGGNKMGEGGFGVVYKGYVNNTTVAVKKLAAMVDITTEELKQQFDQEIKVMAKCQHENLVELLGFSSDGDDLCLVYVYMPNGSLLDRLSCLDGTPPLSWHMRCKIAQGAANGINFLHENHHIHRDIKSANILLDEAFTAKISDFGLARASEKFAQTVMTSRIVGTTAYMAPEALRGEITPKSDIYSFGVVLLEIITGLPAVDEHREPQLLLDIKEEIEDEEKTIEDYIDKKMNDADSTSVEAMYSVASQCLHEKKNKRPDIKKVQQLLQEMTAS
Method in brief: (§3)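 Single-concentration profiling at 1 μM against a panel of 220 purified kinases, run as an outsourced SelectScreen kinase profiling service. Activity is expressed as percent inhibition.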

[5] = molecular target: Tyrosine-protein kinase Lyn (Homo sapiens) (UniProt P07948); assay: Inhibition of LYN A at 1 uM in presence of 10 uM ATP by Select Screen kinase assay relative to untreated control; method in brief: as §3
[6] = molecular target: Tyrosine-protein kinase ABL2 (Homo sapiens) (UniProt P42684); assay: Inhibition of ABL2 at 1 uM in presence of 10 uM ATP by Select Screen kinase assay relative to untreated control; method in brief: as §2
[7] = molecular target: Glycogen synthase kinase-3 alpha (Homo sapiens) (UniProt P49840); assay: Inhibition of GSK3A at 1 uM in presence of 10 uM ATP by Select Screen kinase assay relative to untreated control
Method in brief: (§4)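 Part of a 220-kinase panel of purified kinases, each tested with compound at 1 μM. Percent inhibition was measured in the Invitrogen SelectScreen profiling assay.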

[8] = molecular target: Dual specificity protein kinase CLK3 (Homo sapiens) (UniProt P49761); assay: Inhibition of CLK3 at 1 uM in presence of 100 uM ATP by Select Screen kinase assay relative to untreated control; method in brief: as §4
[9] = molecular target: Tyrosine-protein kinase ITK/TSK (Homo sapiens) (UniProt Q08881); assay: Inhibition of ITK at 1 uM in presence of 10 uM ATP by Select Screen kinase assay relative to untreated control
[10] = molecular target: Proto-oncogene tyrosine-protein kinase receptor Ret (Homo sapiens) (UniProt P07949); assay: Inhibition of RET at 1 uM in presence of 100 uM ATP by Select Screen kinase assay relative to untreated control
Method in brief: (§5)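 Profiling panel of 220 purified kinases (SelectScreen), each compound tested at 1 μM. Read-out is percent inhibition of kinase activity.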

[11] = molecular target: Ephrin type-A receptor 3 (Homo sapiens) (UniProt P29320); assay: Inhibition of EPHA3 at 1 uM in presence of 10 uM ATP by Select Screen kinase assay relative to untreated control; method in brief: as §4
[12] = test system: Platelet-derived growth factor receptor alpha (Homo sapiens), P16234 [T674I]; assay: Inhibition of PDGFRalpha T674I mutant at 1 uM in presence of 10 uM ATP by Select Screen kinase assay relative to untreated control; method in brief: as §1
[13] = molecular target: Serine/threonine-protein kinase N1 (Homo sapiens) (UniProt Q16512); assay: Inhibition of PKN1 at 1 uM in presence of 10 uM ATP by Select Screen kinase assay relative to untreated control; method in brief: as §5
[14] = molecular target: Insulin receptor (Homo sapiens) (UniProt P06213); assay: Inhibition of INSR at 1 uM in presence of 10 uM ATP by Select Screen kinase assay relative to untreated control
[15] = molecular target: RAC-beta serine/threonine-protein kinase (Homo sapiens) (UniProt P31751); assay: Inhibition of AKT2 at 1 uM in presence of 10 uM ATP by Select Screen kinase assay relative to untreated control; method in brief: as §2
[16] = molecular target: Serine/threonine-protein kinase D3 (Homo sapiens) (UniProt O94806); assay: Inhibition of PRKCN at 1 uM in presence of 10 uM ATP by Select Screen kinase assay relative to untreated control
[17] = test system: Tyrosine-protein kinase ABL1 (Homo sapiens), P00519 [Y253F]; assay: Inhibition of ABL1 Y253F mutant at 1 uM in presence of 10 uM ATP by Select Screen kinase assay relative to untreated control; method in brief: as §2

Sequence of Receptor tyrosine-protein kinase erbB-4 (Homo sapiens) (Q15303 whole entry): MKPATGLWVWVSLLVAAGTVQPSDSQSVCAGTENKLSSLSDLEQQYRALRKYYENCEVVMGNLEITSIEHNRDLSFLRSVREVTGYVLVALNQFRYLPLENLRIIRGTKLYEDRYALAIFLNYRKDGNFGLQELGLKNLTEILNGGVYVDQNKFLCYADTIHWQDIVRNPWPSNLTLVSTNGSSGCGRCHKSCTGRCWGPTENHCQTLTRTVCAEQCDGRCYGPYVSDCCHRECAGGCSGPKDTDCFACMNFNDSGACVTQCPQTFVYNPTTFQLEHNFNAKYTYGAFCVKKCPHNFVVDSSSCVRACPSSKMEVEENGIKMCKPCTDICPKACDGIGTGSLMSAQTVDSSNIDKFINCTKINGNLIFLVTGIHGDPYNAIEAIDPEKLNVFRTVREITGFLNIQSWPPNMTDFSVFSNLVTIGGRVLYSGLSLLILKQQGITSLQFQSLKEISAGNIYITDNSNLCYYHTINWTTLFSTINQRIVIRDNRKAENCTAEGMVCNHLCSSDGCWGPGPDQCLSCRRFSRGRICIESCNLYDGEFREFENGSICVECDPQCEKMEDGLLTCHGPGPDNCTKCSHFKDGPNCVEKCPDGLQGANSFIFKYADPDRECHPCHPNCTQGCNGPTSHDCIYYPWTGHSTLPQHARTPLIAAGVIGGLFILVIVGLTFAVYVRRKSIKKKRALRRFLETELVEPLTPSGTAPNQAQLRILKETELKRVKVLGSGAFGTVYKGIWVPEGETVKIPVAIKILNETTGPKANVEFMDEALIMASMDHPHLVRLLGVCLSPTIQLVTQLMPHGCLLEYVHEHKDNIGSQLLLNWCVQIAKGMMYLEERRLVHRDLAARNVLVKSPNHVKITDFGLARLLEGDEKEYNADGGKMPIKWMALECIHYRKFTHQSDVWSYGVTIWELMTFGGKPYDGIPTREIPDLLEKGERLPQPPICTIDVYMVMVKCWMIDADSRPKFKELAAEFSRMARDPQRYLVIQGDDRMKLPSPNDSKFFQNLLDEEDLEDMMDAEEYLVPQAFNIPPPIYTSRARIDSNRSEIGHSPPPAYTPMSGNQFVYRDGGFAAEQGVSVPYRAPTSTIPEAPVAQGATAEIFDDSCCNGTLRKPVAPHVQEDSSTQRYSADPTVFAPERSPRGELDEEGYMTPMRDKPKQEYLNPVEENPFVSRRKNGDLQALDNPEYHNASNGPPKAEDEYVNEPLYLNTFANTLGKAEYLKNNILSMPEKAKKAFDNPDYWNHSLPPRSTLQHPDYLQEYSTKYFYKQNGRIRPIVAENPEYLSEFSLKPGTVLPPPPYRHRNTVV
Sequence of Phosphorylase b kinase gamma catalytic chain, skeletal muscle/heart isoform (Homo sapiens) (Q16816 whole entry, looked up, canonical isoform): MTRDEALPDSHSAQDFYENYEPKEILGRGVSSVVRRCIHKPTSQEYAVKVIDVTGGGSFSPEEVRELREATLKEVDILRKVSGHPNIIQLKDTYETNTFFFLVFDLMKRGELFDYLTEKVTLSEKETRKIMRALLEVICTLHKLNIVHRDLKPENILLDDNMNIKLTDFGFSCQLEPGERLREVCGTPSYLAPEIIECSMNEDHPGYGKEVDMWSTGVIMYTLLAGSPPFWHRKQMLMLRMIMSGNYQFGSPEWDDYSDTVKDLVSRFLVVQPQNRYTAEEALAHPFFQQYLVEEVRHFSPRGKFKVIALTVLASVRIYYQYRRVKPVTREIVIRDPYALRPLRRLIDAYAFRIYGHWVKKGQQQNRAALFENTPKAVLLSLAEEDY
Sequence of Tyrosine-protein kinase Lyn (Homo sapiens) (P07948 2-512 limits assumed): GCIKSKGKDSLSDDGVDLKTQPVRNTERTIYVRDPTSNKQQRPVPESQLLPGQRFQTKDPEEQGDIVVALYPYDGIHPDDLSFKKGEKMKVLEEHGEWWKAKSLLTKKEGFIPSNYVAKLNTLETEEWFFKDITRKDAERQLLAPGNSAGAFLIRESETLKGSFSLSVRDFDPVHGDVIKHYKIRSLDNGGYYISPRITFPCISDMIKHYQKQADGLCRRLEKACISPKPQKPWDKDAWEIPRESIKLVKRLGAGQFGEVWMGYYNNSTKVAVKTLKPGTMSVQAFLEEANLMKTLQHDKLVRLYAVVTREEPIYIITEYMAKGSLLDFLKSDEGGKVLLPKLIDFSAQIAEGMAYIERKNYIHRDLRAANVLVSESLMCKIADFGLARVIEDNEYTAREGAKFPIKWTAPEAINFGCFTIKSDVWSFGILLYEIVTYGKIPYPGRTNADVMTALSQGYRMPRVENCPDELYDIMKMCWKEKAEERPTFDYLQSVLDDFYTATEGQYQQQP
Sequence of Tyrosine-protein kinase ABL2 (Homo sapiens) (P42684 whole entry): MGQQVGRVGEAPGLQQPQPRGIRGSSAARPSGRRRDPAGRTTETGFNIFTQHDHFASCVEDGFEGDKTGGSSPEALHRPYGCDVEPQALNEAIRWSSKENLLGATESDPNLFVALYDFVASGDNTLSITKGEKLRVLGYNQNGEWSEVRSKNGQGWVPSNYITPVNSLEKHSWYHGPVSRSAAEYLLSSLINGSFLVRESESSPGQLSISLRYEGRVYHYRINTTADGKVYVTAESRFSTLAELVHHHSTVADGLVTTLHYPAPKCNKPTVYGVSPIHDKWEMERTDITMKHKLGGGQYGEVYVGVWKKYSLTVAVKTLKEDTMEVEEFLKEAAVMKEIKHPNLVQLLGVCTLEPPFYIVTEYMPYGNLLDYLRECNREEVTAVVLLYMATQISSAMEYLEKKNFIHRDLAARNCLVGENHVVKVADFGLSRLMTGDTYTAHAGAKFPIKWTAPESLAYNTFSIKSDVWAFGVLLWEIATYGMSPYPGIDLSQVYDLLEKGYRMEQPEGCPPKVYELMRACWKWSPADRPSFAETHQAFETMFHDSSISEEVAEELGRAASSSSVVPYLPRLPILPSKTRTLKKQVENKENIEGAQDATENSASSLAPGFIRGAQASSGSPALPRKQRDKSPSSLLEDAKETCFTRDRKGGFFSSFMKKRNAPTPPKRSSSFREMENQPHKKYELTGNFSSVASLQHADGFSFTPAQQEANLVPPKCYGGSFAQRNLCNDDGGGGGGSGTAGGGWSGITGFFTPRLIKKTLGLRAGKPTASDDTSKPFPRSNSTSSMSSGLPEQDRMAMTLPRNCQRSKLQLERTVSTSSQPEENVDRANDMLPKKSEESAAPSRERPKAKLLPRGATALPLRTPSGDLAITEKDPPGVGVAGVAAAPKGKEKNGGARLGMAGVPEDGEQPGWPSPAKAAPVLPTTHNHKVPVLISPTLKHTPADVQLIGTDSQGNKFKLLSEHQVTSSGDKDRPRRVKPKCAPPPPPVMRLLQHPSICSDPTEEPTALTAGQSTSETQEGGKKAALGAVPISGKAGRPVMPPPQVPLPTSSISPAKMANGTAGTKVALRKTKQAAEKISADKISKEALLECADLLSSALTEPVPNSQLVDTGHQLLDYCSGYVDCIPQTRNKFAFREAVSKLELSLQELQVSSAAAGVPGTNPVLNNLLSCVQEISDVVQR
Sequence of RAC-beta serine/threonine-protein kinase (Homo sapiens) (P31751 whole entry): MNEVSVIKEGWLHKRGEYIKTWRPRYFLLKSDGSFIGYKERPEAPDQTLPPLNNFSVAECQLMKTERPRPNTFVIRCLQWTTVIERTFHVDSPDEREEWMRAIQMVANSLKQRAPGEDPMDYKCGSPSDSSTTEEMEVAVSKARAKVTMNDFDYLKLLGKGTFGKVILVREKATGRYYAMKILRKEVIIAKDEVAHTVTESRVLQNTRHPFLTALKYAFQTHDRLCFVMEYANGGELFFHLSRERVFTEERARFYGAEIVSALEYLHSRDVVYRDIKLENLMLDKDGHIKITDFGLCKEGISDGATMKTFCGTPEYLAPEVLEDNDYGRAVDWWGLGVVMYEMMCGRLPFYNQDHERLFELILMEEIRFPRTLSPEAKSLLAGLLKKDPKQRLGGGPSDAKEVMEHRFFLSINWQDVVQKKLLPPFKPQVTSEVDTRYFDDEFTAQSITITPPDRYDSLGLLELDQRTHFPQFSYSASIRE
Sequence of Dual specificity protein kinase CLK3 (Homo sapiens) (P49761 whole entry, looked up): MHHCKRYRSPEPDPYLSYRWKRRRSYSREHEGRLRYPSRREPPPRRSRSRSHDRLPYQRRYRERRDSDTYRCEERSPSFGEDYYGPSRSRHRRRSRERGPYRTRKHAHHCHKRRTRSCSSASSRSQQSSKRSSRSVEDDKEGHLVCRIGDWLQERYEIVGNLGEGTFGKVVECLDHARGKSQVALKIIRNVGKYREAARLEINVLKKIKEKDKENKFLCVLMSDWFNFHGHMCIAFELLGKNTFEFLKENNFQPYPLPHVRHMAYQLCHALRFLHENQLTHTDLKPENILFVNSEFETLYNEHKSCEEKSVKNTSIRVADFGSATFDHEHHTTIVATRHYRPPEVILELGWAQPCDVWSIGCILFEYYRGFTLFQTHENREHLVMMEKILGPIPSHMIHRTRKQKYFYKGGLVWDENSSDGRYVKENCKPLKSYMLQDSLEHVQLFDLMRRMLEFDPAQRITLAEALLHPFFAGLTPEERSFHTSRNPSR
Sequence of Glycogen synthase kinase-3 alpha (Homo sapiens) (P49840 2-483 limits assumed): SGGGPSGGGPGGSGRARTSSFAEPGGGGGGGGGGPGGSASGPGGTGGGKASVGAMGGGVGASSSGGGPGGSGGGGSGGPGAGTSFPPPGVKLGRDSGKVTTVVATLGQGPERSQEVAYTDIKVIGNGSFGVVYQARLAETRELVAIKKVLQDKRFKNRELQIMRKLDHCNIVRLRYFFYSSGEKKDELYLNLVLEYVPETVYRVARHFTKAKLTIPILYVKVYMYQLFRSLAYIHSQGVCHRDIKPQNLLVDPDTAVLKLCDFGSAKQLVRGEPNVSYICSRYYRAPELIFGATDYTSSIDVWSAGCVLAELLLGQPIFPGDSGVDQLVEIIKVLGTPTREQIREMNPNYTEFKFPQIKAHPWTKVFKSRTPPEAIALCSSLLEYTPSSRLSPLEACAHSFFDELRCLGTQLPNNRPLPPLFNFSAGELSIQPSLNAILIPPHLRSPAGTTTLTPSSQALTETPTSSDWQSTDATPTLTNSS

inhibition [1] [%]	inhibition [2] [%]	inhibition [3] [%]	inhibition [4] [%]	inhibition [5] [%]	inhibition [6] [%]	inhibition [7] [%]	inhibition [8] [%]	inhibition [9] [%]	inhibition [10] [%]	inhibition [11] [%]	inhibition [12] [%]	inhibition [13] [%]	inhibition [14] [%]	inhibition [15] [%]	inhibition [16] [%]	inhibition [17] [%]	Compound
24	34	58	49	27	37	69	8	56	87	13	55	84	7	9	83	36	O=C(NCCCNc1nc(Nc2cccc(NC(=O)N3CCCC3)c2)ncc1I)c1cccs1
4	27	6	9	13	4	80	32	16	41	14	8	18	3	12	18	12	COc1ccccc1N1CCN(c2ncnc3[nH]nc(Br)c23)CC1

Compound	inhibition [1] [%]	inhibition [2] [%]	inhibition [3] [%]	inhibition [4] [%]	inhibition [5] [%]	inhibition [6] [%]	inhibition [7] [%]	inhibition [8] [%]	inhibition [9] [%]	inhibition [10] [%]	inhibition [11] [%]	inhibition [12] [%]	inhibition [13] [%]	inhibition [14] [%]	inhibition [15] [%]	inhibition [16] [%]	inhibition [17] [%]
Cc1n[nH]c2ccc(-c3cncc(OC[C@@H](N)Cc4c[nH]c5ccccc45)c3)cc12	11	-1	76	53	8	–	–	–	–	–	–	–	–	–	–	–	–
